From PubChem BioAssay
Hits are enriched below; roughly 4.6% of the tested compounds scored in any of these assays.
CHO parental Ca = signal in parental CHO cells, OX1R antagonist counter-screen. inhibition, % at 5.6 µM. parental CHO-K1, ATP-induced calcium, Fluo-8 fluorescence. 330,000 tested, 0.63% active;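 active means inhibition above that plate's mean sample inhibition plus 3 SD, cut at about 26% in these data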;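 further: 0% = ATP-challenged DMSO wells and 100% = DMSO wells without ATP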
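Test system: untransfected parental CHO cell line; also added: ATP stimulus; dosing: 5.6 µM, single dose; signal: calcium-sensitive Fluo-8 fluorescence; measure: percent inhibition of ATP-evoked calcium rise, normalized to controls; benchmarks: low control ATP plus DMSO, high control DMSO only; replication: one well per compound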
TAAR1 antag = human TAAR1 antagonism | Q96RJ0 | CHO RD-HGA16 TAAR1, Fluo-8 calcium fluorescence, antagonist | inhibition, % at 3 µM | 360,000 tested, 1.5% active;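 active means inhibition above a per-plate cutoff, the mean inhibition of test compounds on that plate plus 3 SD, cut at about 49% in these data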;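 further: 0% = DMSO plus EC80 beta-PEA response and 100% = DMSO alone without agonist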
Target sequence (Q96RJ0 whole entry, looked up): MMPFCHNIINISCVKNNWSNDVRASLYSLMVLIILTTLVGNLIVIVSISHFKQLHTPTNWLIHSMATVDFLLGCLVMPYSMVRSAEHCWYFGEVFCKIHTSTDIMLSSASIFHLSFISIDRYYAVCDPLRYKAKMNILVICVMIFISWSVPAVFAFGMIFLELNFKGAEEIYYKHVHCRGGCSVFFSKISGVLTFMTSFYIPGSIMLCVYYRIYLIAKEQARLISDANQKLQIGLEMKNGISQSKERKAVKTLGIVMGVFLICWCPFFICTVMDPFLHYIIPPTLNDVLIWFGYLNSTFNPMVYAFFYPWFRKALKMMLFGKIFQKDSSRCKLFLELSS
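Test system: hTAAR1-expressing CHO RD-HGA16 cells, Gα16-coupled; Probe or stimulus: EC80 β-phenethylamine stimulus; Compound dosing: single nominal final test compound concentration of 3 µM; Timing: 140 s kinetic read after compound, 140 s after agonist; Signal: Fluo-8 calcium-sensitive fluorescence; Measure: % inhibition of agonist calcium response; Controls: DMSO and EC80 PEA controls.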
TAAR1 ag = human TAAR1 agonism | Q96RJ0 | CHO RD-HGA16 TAAR1, Fluo-8 calcium fluorescence; vehicle wells 0%, saturating PEA agonist 100% | activation, % at 3 µM | 360,000 tested, 0.99% active | AID 624467;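 active means activation above the mean activation of all test compounds in the run plus 3 SD, cut at about 38% in these data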
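Test system: RD-HGA16 (CHO) cells co-expressing Gα16 and hTAAR1; dosing: one-point dosing at 3 µM (nominal); timing: 17-24 h seeding, 75 min 37 °C dye, 30 min RT; signal: kinetic Fluo-8 calcium fluorescence; read-out basis: % activation relative to PEA EC100 response; controls: DMSO and PEA EC100; replicates: n 1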
OX1R antag-1 = OX1R (human) antagonism; O43613; 330,000 tested, 1.8% active; OX1R-expressing cells, FRET antagonist read-out; inhibition, % at 6.6 µM; in the data active means inhibition mostly above about 38%, no sharp cut-off; inactive means mostly below about 40%;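 further: 0% = agonist challenge alone and 100% = reference antagonist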
GPR7 antagonist = antagonists of human GPR7 (neuropeptides B/W receptor 1) | AID 1861 | GPR7-expressing cells, fluorescence antagonist assay | P48145 | inhibition, % at 4.4 µM | 290,000 tested, 1.1% active; in the data active means inhibition above about 16%, passing the limit was not always enough;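 further: cells stimulated with the agonist NPW; 0% = agonist with vehicle and 100% = vehicle without agonist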
Target sequence (P48145 whole entry, looked up): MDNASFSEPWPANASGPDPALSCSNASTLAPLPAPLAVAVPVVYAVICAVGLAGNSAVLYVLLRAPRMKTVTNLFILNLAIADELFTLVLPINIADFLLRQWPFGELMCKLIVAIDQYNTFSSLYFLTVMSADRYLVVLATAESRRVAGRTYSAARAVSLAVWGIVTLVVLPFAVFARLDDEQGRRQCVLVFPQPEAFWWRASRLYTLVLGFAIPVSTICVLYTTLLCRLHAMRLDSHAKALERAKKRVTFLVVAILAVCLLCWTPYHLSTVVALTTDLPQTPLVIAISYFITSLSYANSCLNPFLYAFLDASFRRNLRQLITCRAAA
OX1R antag-2 = human HCRTR1 antagonism. CHO/OX1R cells, Fluo-8 calcium fluorescence, orexin A. inhibition, % at 5 µM. 330,000 tested, 0.43% active;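 active means inhibition above its plate's threshold, mean inhibition of all tested compounds on the plate plus 3 SD, cut at about 37% in these data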;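 further: 0% = orexin A challenge wells and 100% = SB-334867-A antagonist wells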
An asterisk follows results filed as active; x = not tested or not shown.

SMILES | CHO parental Ca | TAAR1 antag | TAAR1 ag | OX1R antag-1 | GPR7 antagonist | OX1R antag-2
CC(=O)c1cccc(-c2cnc3c(NC=O)cc(-c4ccccc4)cn23)c1 | x | 34 | 5 | x | x | x
CC(C)[C@H](NC(=O)c1ccco1)C(=O)OCC(=O)NC12CC3CC(CC(C3)C1)C2 | -14 | -46 | -2 | 10 | 17 | -38
CCOC(=O)c1sc(NC(=O)c2sccc2C)cc1C | -5 | -12 | -4 | 42* | -8 | -19
O=C(Nc1ccc(F)cc1)Nc1csc2ccccc12 | 12 | 32 | 3 | 29 | 8 | 18
O=C(CCCN1C(=O)S/C(=C\c2ccccc2)C1=O)NNC(=O)c1ccccc1O | 7 | 8 | 7 | 56* | 0 | 1
COc1ccc(C(OCC(O)CN(C)C2CCCCC2)c2ccc(OC)cc2)cc1 (stereo unspecified) | -19 | -7 | 8 | 8 | 20* | -13
CC(C)(C)C1CCC(=NNC(=O)C2COc3ccccc3O2)CC1 (stereo unspecified) | 7 | 17 | 1 | 6 | x | -2
CCc1ccc2c(COC(=O)C3CC(=O)N(CCc4ccccc4)C3)cc(=O)oc2c1 (stereo unspecified) | x | 2 | 2 | x | x | x
NC(=O)c1cc([N+](=O)[O-])ccc1NCC1CCCCC1 | -19 | -15 | 38* | -2 | x | -21
COc1ccc2nc(N3CCC(C)CC3)c(C#N)cc2c1 | -16 | 7 | 11 | 58* | -8 | -21
COc1ccc2cc(CCNS(=O)(=O)c3c(C)cc(C)cc3C)c(=O)[nH]c2c1 | -9 | -18 | 0 | 76* | 7 | 11
O=C(/C=C/c1cccc([N+](=O)[O-])c1)Nc1cccc(NC(=O)c2cccs2)c1 | -13 | 58* | 11 | 70* | -14 | -1
COc1ccccc1/C=N/NC(=O)c1cc2c(ccc3ccccc32)o1 | -18 | 16 | 1 | 65* | -15 | -1
Cc1ccc([C@H]2C[C@@H](O)[C@H](n3cc(C4CC4)nn3)CN2Cc2cccs2)cc1 | x | -30 | 3 | x | x | x
Cc1c(NS(=O)(=O)c2ccc(C(=O)N(C)Cc3cccc(Cl)c3Cl)cc2)c(=O)n(-c2ccccc2)n1C | x | 21 | 2 | x | x | x
COc1ccc(CN2C(=O)NC3(CCOc4ccccc43)C2=O)cc1F (stereo unspecified) | -4 | 9 | 10 | 12 | 18 | -27
CC1(C)Cc2c(c(N3CCCC3)nc3sc4c(N5CCNCC5)ncnc4c23)CO1 | -16 | x | x | 3 | -10 | -22
O=C(CSc1nnc(C2CC2)n1Cc1ccccc1)c1ccc(S(=O)(=O)N2CCOCC2)cc1 | 2 | 3 | 11 | 18 | -2 | -9
COc1ccc(-c2noc(CN(C(=O)c3c(-c4ccccc4Cl)noc3C)C(C)C)n2)cc1 | -16 | 27 | 7 | 33 | 2 | -24
COC(=O)c1c(NC(=O)c2ccc([N+](=O)[O-])o2)sc2c1CCN(C(C)C)C2 | -11 | -8 | -1 | 65* | -7 | -19
O=C(N/N=C/c1ccccc1[N+](=O)[O-])c1ccc2nc[nH]c2c1 | 2 | 6 | 3 | 15 | -13 | -6
CCCCc1c(-c2cccc(F)c2)ncn1CCc1ccccc1OC | x | 34 | 19 | x | x | x
O=C1Nc2ccccc2S/C1=C/c1cccs1 | -8 | -17 | -2 | 61* | -12 | -5
CC(=O)N(CN1C(=O)c2ccc([N+](=O)[O-])cc2C1=O)c1cccc(C(=O)O)c1 | 13 | -13 | 4 | 52* | -7 | 1
Cc1ccc(NC(=O)c2cc(N3C(=O)CCC3=O)ccc2N2CCOCC2)cc1 | -9 | 3 | 4 | 19 | 15 | -12
SMILES | CHO parental Ca | TAAR1 antag | TAAR1 ag | OX1R antag-1 | GPR7 antagonist | OX1R antag-2
Cc1ccc(S(=O)(=O)N2CCCCC2)cc1NC(=O)c1cncc(Br)c1 | x | -7 | 6 | x | x | x
COc1ccc(OC2C(=O)N(Cc3ccc4c(c3)OCO4)C2c2cccs2)cc1 (stereo unspecified) | 41* | 56* | 9 | 17 | -8 | 58*
COc1cc(NC(=O)c2cc(-c3cccc(O)c3)on2)cc(OC)c1OC | -4 | 42 | 10 | 38* | -1 | -14
Cc1ccc(S(=O)(=O)N2CC3(O)CN(C(=O)OC(C)C)N(C(=O)OC(C)C)CC3(OC(=O)NCc3ccccc3F)C2)cc1 (stereo unspecified) | x | 60* | 9 | x | x | x
O=C1c2[nH]c3ccccc3c2CC1N1C(=O)c2ccccc2C1=O (stereo unspecified) | x | 52* | 21 | x | x | x
O=C(NCc1ccc(F)cc1)c1ccc(N2CCc3ccccc32)c([N+](=O)[O-])c1 | -6 | 52* | 0 | 27 | -2 | 3
CCCc1nnc2c(N(C)S(=O)(=O)c3ccc(C)cc3)nc3ccccc3n12 | -21 | -2 | 1 | 24 | -12 | -29
COC(=O)c1cc(S(=O)(=O)NCc2ccccc2)cn1C | -5 | 18 | 1 | 12 | -11 | 3
CC(=O)c1cccc(N=c2scc(-c3ccc(S(=O)(=O)N4CCOCC4)cc3)n2CCO)c1 | 12 | 36 | 18 | 28 | 14 | 25
CNC(=O)c1cc(S(=O)(=O)NCc2ccncc2)ccc1OC | 3 | -13 | 1 | 6 | -12 | -4
C/C(=N\NC(=O)c1cc(Br)ccc1O)c1cccc(NC(=O)c2ccccc2F)c1 | -8 | -19 | 4 | 59* | -19 | -15
c1ccc2c(c1)ncn2CCCCOc1ccc2c(c1)CCC2 | 37* | 33 | 7 | 19 | -3 | -7
COC(=O)C1CCCCN1C(=O)c1ccc2oc(Cc3ccccc3)nc2c1 (stereo unspecified) | x | -30 | 14 | x | -15 | x
Cc1ccc(S(C)(=O)=O)cc1C(=O)Nc1ccc(S(=O)(=O)Nc2nccs2)cc1 | 6 | 4 | 4 | 0 | x | -3
COc1cc(NC(=O)NCCN2CCN(c3ccc(Cl)cc3)CC2)ccc1C | 14 | 36 | 48* | 1 | 15 | 17
O=c1[nH]c(-[n+]2ccccc2)c(/C=N/N=C(\[O-])c2ccccc2)s1 | -6 | -50 | 4 | 41* | -8 | -10
COc1ccccc1NNC(=O)c1cc(C(C)(C)C)nn1Cc1ccccc1 | -13 | 49* | 3 | 55 | -12 | -26
COc1ccc(NC(=O)CSc2nc3c(c(-c4cccs4)c2C#N)CN(C)CC3)cc1OC | -8 | -3 | 1 | 7 | -14 | -12
Cc1ccc(SCCC(=O)N2CCC(C)CC2)cc1 | -20 | -5 | 20 | 7 | 4 | -22
Cc1ccc(CONC(=O)c2cccc([N+](=O)[O-])c2)cc1 | -9 | -1 | 0 | 7 | x | -5
O=[N+]([O-])C1=CC=C2C(=NC3(CCCCC3)N2O)C1=NC1CCCCC1 | 2 | -36 | 1 | -2 | -8 | -9
CCNC(=S)NNC(=O)c1ccc(OC)cc1 | 0 | 0 | 5 | 7 | -4 | 4
